In paper PMC7003992 (Journal of medicinal chemistry, 2019):
Like-named read-outs stand apart in the source and are kept apart here.

Key:
[1] = molecular target: T1, NTR1 (Homo sapiens, UniProt P30989); experiment: β-Arrestin2-GFP NTR1 high content assay; format: cell-based
Target sequence in this assay (P30989 whole entry, species assumed): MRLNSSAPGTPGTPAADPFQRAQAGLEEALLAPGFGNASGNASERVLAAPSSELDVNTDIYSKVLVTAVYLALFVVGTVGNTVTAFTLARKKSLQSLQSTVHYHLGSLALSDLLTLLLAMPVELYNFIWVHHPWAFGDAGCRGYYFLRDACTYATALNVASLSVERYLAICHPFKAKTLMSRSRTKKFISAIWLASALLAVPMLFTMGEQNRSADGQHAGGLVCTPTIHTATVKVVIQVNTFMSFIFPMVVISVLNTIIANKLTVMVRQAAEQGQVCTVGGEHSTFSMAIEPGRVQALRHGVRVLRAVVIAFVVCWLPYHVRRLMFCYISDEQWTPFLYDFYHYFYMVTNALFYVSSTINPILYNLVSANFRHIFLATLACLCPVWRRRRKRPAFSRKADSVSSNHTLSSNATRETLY

[2] = molecular target: T2, NTR2 (Homo sapiens, UniProt O95665); experiment: NTR2 counterscreen, same high-content β-arrestin format; format: cell-based; conditions: high-content assay format
Target sequence in this assay (O95665 whole entry, species assumed): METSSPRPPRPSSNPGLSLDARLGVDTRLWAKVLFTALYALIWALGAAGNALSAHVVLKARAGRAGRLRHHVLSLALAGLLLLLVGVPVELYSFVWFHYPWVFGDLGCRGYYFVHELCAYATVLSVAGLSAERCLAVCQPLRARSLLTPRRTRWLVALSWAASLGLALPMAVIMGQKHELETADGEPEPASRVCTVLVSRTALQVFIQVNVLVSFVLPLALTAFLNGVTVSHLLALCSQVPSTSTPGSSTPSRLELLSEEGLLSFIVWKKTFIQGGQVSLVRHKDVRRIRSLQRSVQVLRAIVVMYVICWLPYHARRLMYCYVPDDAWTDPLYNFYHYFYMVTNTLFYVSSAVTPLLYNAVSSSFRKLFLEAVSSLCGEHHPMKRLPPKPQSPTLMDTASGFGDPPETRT

[3] = molecular target: T1, NTR1; experiment: Ca2+ flux assay; format: cell-based
Target sequence in this assay (P30989 whole entry, species assumed): as the sequence (P30989 whole entry, species assumed) above

[4] = molecular target: T1, NTR1; experiment: [125I]-NT radioligand binding to cell membranes; conditions: [125I]-NT 0.02 nM, increasing concentrations of compound
Target sequence in this assay (P30989 whole entry): as the sequence (P30989 whole entry, species assumed) above

[5] = molecular target: T2, NTR2; experiment: [125I]-NT radioligand binding to cell membranes; conditions: [125I]-NT 0.02 nM
Target sequence in this assay (O95665 whole entry): as the sequence (O95665 whole entry, species assumed) above

[6] = molecular target: mouse NTR (Mus musculus, UniProt O88319); experiment: [125I]-NT radioligand binding to cell membranes; conditions: [125I]-NT 0.02 nM
[7] = molecular target: GPR35 (Homo sapiens, UniProt Q9HC97); experiment: GPCR cross reactivity, high-content assay format; format: cell-based
[8] = molecular target: GPR55 (Homo sapiens, UniProt Q9Y2T6); experiment: GPCR cross reactivity, high-content assay format; format: cell-based
[9] = molecular target: K-opioid (Homo sapiens, UniProt P41145); experiment: GPCR cross reactivity, high-content assay format; format: cell-based
[10] = test system: dopamine transporter knockout (DAT−/−) mice; experiment: Open field locomotor activity in dopamine transporter knockout mice; format: in vivo, mouse; conditions: 2 hr post-treatment
Procedure, shortened: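 Male and female DAT KO mice on a C57BL/6J background, 12–24 wk, 18–30 g, age- and sex-matched, randomised, tested early in the light cycle. After 30 min open-field acclimation, dosed at 10 ml/kg i.p. (vehicle 4% DMSO in saline) or p.o. as HCl salt in distilled water (after 5 daily water-gavage habituations). Infrared beam-break horizontal distance in 5-min bins; total summed 30–150 min.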

[11] = Adverse effects in dosed animals; format: in vivo; conditions: animals dosed in the DAT knockout mouse study
[12] = molecular target: T1, NTR1; conditions: cited from earlier work
Target sequence in this assay (P30989 whole entry, species assumed): as the sequence (P30989 whole entry, species assumed) above

mouse NTR, sequence (O88319 whole entry): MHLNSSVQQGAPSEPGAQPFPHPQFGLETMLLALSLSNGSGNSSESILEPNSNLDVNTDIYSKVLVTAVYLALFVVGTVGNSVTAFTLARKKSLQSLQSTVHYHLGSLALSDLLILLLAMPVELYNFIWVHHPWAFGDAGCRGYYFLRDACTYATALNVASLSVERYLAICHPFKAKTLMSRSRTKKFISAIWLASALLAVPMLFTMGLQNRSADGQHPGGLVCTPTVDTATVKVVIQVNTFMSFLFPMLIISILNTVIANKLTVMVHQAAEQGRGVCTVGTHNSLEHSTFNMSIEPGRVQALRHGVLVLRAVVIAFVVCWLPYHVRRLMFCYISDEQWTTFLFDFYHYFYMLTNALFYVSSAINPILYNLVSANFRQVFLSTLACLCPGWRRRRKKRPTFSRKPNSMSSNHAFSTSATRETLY
K-opioid, sequence (P41145 whole entry): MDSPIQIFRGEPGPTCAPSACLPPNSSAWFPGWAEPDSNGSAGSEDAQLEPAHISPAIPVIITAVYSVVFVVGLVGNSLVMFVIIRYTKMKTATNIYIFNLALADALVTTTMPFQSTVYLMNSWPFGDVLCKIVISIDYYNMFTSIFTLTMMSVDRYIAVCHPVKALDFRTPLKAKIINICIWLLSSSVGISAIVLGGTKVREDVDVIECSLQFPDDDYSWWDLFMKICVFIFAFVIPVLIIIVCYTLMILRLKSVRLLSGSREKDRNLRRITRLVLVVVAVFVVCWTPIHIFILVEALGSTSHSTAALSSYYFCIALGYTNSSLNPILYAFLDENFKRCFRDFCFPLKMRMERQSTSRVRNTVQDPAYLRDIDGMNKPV
GPR35, sequence (Q9HC97 whole entry, species assumed): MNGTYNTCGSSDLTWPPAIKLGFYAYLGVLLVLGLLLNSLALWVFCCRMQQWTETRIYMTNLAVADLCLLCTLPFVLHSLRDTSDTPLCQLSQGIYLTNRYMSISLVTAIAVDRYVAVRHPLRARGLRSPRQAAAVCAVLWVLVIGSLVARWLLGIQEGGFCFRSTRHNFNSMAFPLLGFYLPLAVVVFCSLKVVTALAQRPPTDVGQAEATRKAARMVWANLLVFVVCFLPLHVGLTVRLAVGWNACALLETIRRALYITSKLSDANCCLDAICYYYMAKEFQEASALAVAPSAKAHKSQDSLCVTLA
GPR55, sequence (Q9Y2T6 whole entry, species assumed): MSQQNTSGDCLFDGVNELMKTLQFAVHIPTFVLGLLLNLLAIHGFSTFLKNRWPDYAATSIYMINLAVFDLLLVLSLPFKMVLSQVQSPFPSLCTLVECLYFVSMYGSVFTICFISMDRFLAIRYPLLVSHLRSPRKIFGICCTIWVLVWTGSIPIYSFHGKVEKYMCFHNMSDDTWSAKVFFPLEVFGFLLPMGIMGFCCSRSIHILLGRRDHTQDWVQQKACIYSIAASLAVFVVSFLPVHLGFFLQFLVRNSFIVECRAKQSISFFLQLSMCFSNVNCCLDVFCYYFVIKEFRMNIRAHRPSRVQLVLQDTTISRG

## COc1ccccc1C1CCN(c2nc(C3(F)CC3)nc3ccc(N(C)CCO)cc23)CC1 [compound 18, 2-({2-(1-Fluoro-cyclopropyl)-4-[4-(2-methoxy-phenyl)-piperidin-1-yl]-quinazolin-6-yl}-methyl-amino)-ethanol]
[1]; 18 (SBI-553) 0.5−356 nM
  effect on the potency of NT in the NTR1 high-content (β-arrestin2-GFP) assay: no effect
[2]
  cross reactivity: no cross reactivity
[3]; compound alone, without NT
  activity in Ca2+ flux assay, compound alone: no activity
[3]; rightward shift in the presence of 2.15 μM compound
  shift of the NT EC50 in the Ca2+ flux assay: > 30 fold
[4]
  enhancement of neurotensin peptide binding: significant enhancement
[5]
  enhancement of neurotensin peptide binding: but not human NTR2
[6]
  enhancement of neurotensin peptide binding: significant enhancement
[7]
  cross reactivity: no cross reactivity
[8]
  cross reactivity: no cross reactivity
[9]
  cross reactivity: no cross reactivity
[10]; IP dosing, 12 mg/kg
  effect on basal hyperlocomotion: attenuated hyperlocomotion
[10]; PO dosing, 10, 30 or 100 mg/kg as the HCl salt
  effect on basal hyperlocomotion: attenuated hyperlocomotion
[11]
  adverse effects in dosed animals: did not show any adverse effects

## COc1cc2nc(C3CC3)nc(C3CCN(c4ccccc4OC)CC3)c2cc1OC [19a]
[1]; relative to the EC100 (100 nM) of the NT(8–13) peptide control, average ± SEM (n=4 unless otherwise noted in parentheses)
  EC50 (β-Arrestin2-GFP NTR1 potency): not active

## COc1cc2nc(C3CC3)nc(N3CCN(c4ccccc4OC)CC3)c2cc1OC [compound 7]
[1]
  Emax: 100%
[12]
  activity in Ca2+ flux assay, compound alone: no activity
